Assay results taken from ChEMBL document CHEMBL1134670, “Synthesis and cytotoxicity on sensitive and doxorubicin-resistant cell lines of new pyrrolo[2,1-c][1,4]benzodiazepines related to anthramycin” (J Med Chem, 2001).

What was measured:
[1] = (§1) In vitro cytotoxicity expressed as concentration that inhibits 50% of J82 (bladder) resistant variant cell proliferation; format: functional; details: Homo sapiens
In short: (§2)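 Cells were kept at 37 °C in sealed dishes of MEM with 10% heat-inactivated FCS plus glutamine, penicillin, streptomycin and gentamycin. […] Cells were plated at 10 000 cells/mL for 24 h, then given nine concentrations from 10^-5 to 10^-9 M. Growth was read by MTT colorimetric assay.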

K562 [2] = test: In vitro cytotoxicity expressed as concentration that inhibits 50% of K562S (sensitive clone)cell proliferation; format: functional, cell-based; details: Homo sapiens
U-87 MG [3] = test: In vitro cytotoxicity expressed as concentration that inhibits 50% of U87 (glioblastoma) sensitive variant cell proliferation; format: functional, cell-based, U-87MG ATCC; details: Homo sapiens; in short: as §2
HCT-15 [4] = test: In vitro cytotoxicity expressed as concentration that inhibits 50% of HCT 15 (colon) resistant variant cell proliferation; format: functional, cell-based; details: Homo sapiens; in short: as §2
U373 MG = test: In vitro cytotoxicity expressed as concentration that inhibits 50% of U373 (glioblastoma) sensitive variant cell proliferation; format: functional, cell-based, U-373MG ATCC; details: Homo sapiens; in short: as §2
T-24 [5] = test: In vitro cytotoxicity expressed as concentration that inhibits 50% of T24 (bladder) resistant variant cell proliferation; format: functional, cell-based; details: Homo sapiens; in short: as §2
Vero = test: In vitro cytotoxicity expressed as conc. that inhibits 50% of VERO(monkey kidney) cell proliferation; format: functional, cell-based; details: Chlorocebus sabaeus
In short: (§3)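 KB and VERO monolayers in medium 199 with 10% newborn calf serum, 12 × 10^4 cells seeded per well. Serial dilutions from a DMSO or water stock were added at seeding, with final DMSO below 1%. Cultures were held 48 h at 37 °C in 5% CO2. Viability was then measured after 18 h in neutral red medium, SDS lysis and dye absorbance at 540 nm.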

[6] = as §1; format: functional; details: Homo sapiens; in short: as §2; remark: listed apart in the source
LoVo [7] = test: In vitro cytotoxicity expressed as concentration that inhibits 50% of LoVo (colon) resistant cell proliferation; format: functional, cell-based; details: Homo sapiens; in short: as §2
HCT-15 [8] = test: In vitro cytotoxicity expressed as concentration that inhibits 50% of HCT 15 (colon) sensitive variant cell proliferation; format: functional, cell-based; details: Homo sapiens; in short: as §2
T-24 [9] = test: In vitro cytotoxicity expressed as concentration that inhibits 50% of T24 (bladder) sensitive variant cell proliferation; format: functional, cell-based; details: Homo sapiens; in short: as §2
[10] = In vitro cytotoxicity expressed as concentration that inhibits 50% of U373 (glioblastoma) resistant variant cell proliferation; format: functional, cell-based, U-373MG ATCC; details: Homo sapiens, U373 MG; in short: as §2
Homo sapiens = species on record: Homo sapiens; test: In vitro cytotoxicity expressed as conc. that inhibits 50% of KB (human) cell proliferation; format: functional; in short: as §3
U-87 MG [11] = test: In vitro cytotoxicity expressed as concentration that inhibits 50% of U87 (glioblastoma) resistant variant cell proliferation; format: functional, cell-based, U-87MG ATCC; details: Homo sapiens; in short: as §2
LoVo [12] = test: In vitro cytotoxicity expressed as concentration that inhibits 50% of LoVo (colon) sensitive variant cell proliferation; format: functional, cell-based; details: Homo sapiens; in short: as §2
K562 [13] = test: In vitro cytotoxicity expressed as concentration that inhibits 50% of K562R (resistant clone) cell proliferation; format: functional, cell-based; details: Homo sapiens
HCT-116 = test: In vitro cytotoxicity expressed as concentration that inhibits 50% of HCT(human colon carcinoma)116 cell proliferation; format: functional, cell-based
[14] = In vitro cytotoxicity expressed as concentration that inhibits 50% of J82 (bladder) sensitive variant cell proliferation; format: functional; details: Homo sapiens; in short: as §2
K562 [15] = test: In vitro cytotoxicity expressed as concentration that inhibit 50% of K562R (resistant clone) cell proliferation; format: functional, cell-based; details: Homo sapiens

| SMILES | IC50 [1] [nM] | IC50 (K562 [2]) [nM] | IC50 (U-87 MG [3]) [nM] | IC50 (HCT-15 [4]) [nM] | IC50 (U373 MG) [nM] | IC50 (T-24 [5]) [nM] | IC50 (Vero) [nM] | IC50 [6] [nM] | IC50 (LoVo [7]) [nM] | IC50 (HCT-15 [8]) [nM] | IC50 (T-24 [9]) [nM] | IC50 [10] [nM] | IC50 (Homo sapiens) [nM] | IC50 (U-87 MG [11]) [nM] | IC50 (LoVo [12]) [nM] | IC50 (K562 [13]) [nM] | IC50 (HCT-116) [nM] | IC50 [14] [nM] | IC50 (K562 [15]) [nM] |
| --- | --- | --- | --- | --- | --- | --- | --- | --- | --- | --- | --- | --- | --- | --- | --- | --- | --- | --- | --- |
| CO[C@H]1Nc2cc3c(cc2C(=O)N2C=C(/C=C/C(=O)N(C)C)C[C@@H]12)OCO3 | 10 | 50 | 40 | 7 | 30 | 10 | 20 | 10 | 9 | 8 | 10 | 37 | 5 | 38 | 9 | 30 | 20 |  |  |
| CN(C)C(=O)/C=C/C1=CN2C(=O)c3cc4c(cc3NC(S(=O)(=O)O)[C@@H]2C1)OCO4 (some centres not stated) [SODIUM BISULFITE ADDUCT] |  |  |  |  |  |  | 50 |  |  |  |  |  | 50 |  |  |  | 25 |  |  |
| CO[C@@]12[C@H](COC(N)=O)C3=C(C(=O)C(C)=C(N)C3=O)N1C[C@@H]1N[C@@H]12 [MITOMYCIN] |  |  |  |  |  |  |  |  |  |  |  |  | 500 |  |  |  |  |  |  |
| COc1cccc2c1C(=O)c1c(O)c3c(c(O)c1C2=O)C[C@@](O)(C(=O)CO)C[C@@H]3O[C@H]1C[C@H](N)[C@H](O)[C@H](C)O1 [DOXORUBICIN] |  | 50 | 60 | 80 | 10 | > 10000 | 5000 | > 10000 | 80 | 50 | 20 | 130 | 100 | 140 | 8 | 7000 |  | 30 |  |
| CO[C@H]1Nc2ccccc2C(=O)N2C=C(/C=C/C(=O)N(C)C)C[C@@H]12 |  | 85 |  |  |  |  | 75 |  |  |  |  |  | 86 |  |  |  | 50 |  | 120 |
